Results from ChEMBL document CHEMBL1122892, “Mineralocorticoid properties of potential metabolites of 18-hydroxydeoxycorticosterone and 18-hydroxyprogesterone” (J Med Chem, 1985).

How the values were obtained:
[1] = biological target: T1, Mineralocorticoid receptor (Rattus norvegicus) (UniProt P22199); experiment: Mineralocorticoid activity in vivo expressed as a ratio (M/DOCA) of the urinary sodium/potassium excretion transformations after deoxy-corticosterone acetate treatment.; type: functional, organism-based; conditions: Urine
T1 sequence (whole entry): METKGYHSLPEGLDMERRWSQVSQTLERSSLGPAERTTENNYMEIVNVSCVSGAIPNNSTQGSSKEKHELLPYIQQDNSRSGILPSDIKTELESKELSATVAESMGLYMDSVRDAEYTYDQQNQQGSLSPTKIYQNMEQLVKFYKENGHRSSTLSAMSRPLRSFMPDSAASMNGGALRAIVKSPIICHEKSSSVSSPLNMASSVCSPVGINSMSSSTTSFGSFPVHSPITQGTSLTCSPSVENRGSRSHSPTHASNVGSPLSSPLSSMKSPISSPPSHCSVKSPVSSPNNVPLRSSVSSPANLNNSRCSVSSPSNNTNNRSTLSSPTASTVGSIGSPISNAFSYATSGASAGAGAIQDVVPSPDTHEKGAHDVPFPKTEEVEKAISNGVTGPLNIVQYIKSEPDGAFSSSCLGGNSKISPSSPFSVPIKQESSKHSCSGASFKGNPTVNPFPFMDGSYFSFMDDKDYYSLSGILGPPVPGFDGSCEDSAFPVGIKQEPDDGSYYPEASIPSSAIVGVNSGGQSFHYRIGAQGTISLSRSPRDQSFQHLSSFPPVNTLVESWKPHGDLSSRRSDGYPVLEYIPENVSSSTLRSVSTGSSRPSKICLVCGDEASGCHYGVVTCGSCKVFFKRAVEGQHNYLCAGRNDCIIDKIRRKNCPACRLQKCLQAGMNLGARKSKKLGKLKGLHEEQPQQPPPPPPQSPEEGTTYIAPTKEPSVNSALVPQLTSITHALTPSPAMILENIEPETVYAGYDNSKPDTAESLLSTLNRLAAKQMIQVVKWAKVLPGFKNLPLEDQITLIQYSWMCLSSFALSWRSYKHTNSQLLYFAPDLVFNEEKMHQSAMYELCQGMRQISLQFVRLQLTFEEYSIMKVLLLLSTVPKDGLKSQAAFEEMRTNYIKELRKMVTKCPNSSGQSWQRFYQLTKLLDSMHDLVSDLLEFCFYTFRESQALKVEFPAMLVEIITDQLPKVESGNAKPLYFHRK
Outline: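 Saline-loaded (2.5 mL) adrenalectomized rats given 12 μg DOCA s.c. in oil plus test steroid 2.4 mg/animal s.c. in corn oil. Urine collected 4 h in metabolism cages, then voided by suprapubic pressure. Na and K measured by flame photometry as log(Na × 10/K). Ratio to DOCA-only controls (M/DOCA); >1.23 taken as antagonism, <0.85 as agonism.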

[2] = biological target: T1, Mineralocorticoid receptor (Rattus norvegicus); experiment: Binding affinity expressed as the percent inhibition of 2x10E-9 M [3H]aldosterone binding to the renal mineralocorticoid receptor by the presence of competing steroid (8x10E-8 M).
Outline: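 Washed kidney slices from adrenalectomized rats incubated with 2 × 10^-9 M [3H]aldosterone plus 8 × 10^-8 M competing 18-hydroxy steroid and 2 × 10^-8 M dexamethasone, pH 7.2 Tris/phosphate saline buffer with Mg, Ca, dextrose. Homogenized; high-speed supernatant treated with charcoal-dextran to strip free ligand. Bound label counted as cpm/mg protein, nonspecific at 2 × 10^-7 M unlabeled aldosterone. Value is % inhibition; Student's t test vs 0%.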

Compound: C[C@H]1OC(=O)C23CCC4C(CC=C5CC(O)CCC54C)C2CCC13 (stereo partly specified)
- Ratio [1]: 0.72
- Percent inhibition of [3H]aldosterone binding [2]: 12.5

Compound: CC(=O)OCC12CCC3C(CC=C4CC(O)CCC43C)C1CCC2C(C)=O (stereo unspecified)
- Ratio [1]: 1.95
- Percent inhibition of [3H]aldosterone binding [2]: 0

Compound: C[C@H]1OC(=O)[C@]23CC[C@H]4[C@@H](CC[C@H]5CC(=O)CC[C@@]54C)[C@@H]2CC[C@H]13
- Ratio [1]: 0.87
- Percent inhibition of [3H]aldosterone binding [2]: 0

Compound: CC(=O)OC[C@]12CC[C@H]3[C@@H](CC[C@H]4CC(=O)CC[C@@]43C)[C@@H]1CC[C@@H]2C(C)=O
- Ratio [1]: 1.08
- Percent inhibition of [3H]aldosterone binding [2]: 0

Compound: CC12CCC(=O)C[C@@H]1CC[C@H]1[C@@H]3CCC4C(O)(CO)OCC43CC[C@@H]12 (stereo partly specified)
- Ratio [1]: 0.69
- Percent inhibition of [3H]aldosterone binding [2]: 3

Compound: C[C@@H](O)C1CCC2C3CC=C4CC(O)CCC4(C)C3CCC21CO (stereo partly specified)
- Ratio [1]: 0.89
- Percent inhibition of [3H]aldosterone binding [2]: 5

Compound: C[C@H]1OC(=O)C23CC[C@H]4[C@@H](CC[C@H]5CC(=O)CCC54C)[C@@H]2CCC13 (stereo partly specified)
- Ratio [1]: 0.96
- Percent inhibition of [3H]aldosterone binding [2]: 10.5

Compound: CC(=O)OCC1(O)OC[C@]23CC[C@H]4[C@@H](CC[C@H]5CC(=O)CC[C@@]54C)[C@@H]2CC[C@H]13 (stereo partly specified)
- Ratio [1]: 0.96
- Percent inhibition of [3H]aldosterone binding [2]: 20

Compound: CC(=O)OCC1(O)OCC23CCC4C(CC=C5CC(O)CCC54C)C2CCC13 (stereo unspecified)
- Ratio [1]: 0.55
- Percent inhibition of [3H]aldosterone binding [2]: 7

Compound: CC(=O)OCC1(O)OCC23CC[C@H]4[C@@H](CC[C@H]5CC(=O)CCC54C)[C@@H]2CCC13 (stereo partly specified)
- Ratio [1]: 0.8
- Percent inhibition of [3H]aldosterone binding [2]: 20

Compound: CC1(O)OCC23CC[C@H]4[C@@H](CC[C@H]5CC(O)CCC54C)[C@@H]2CCC13 (stereo partly specified)
- Ratio [1]: 0.92
- Percent inhibition of [3H]aldosterone binding [2]: 30

Compound: C[C@@H](O)C1CC[C@H]2[C@@H]3CC[C@H]4CC(O)CCC4(C)[C@H]3CCC12CO (stereo partly specified)
- Ratio [1]: 0.72
- Percent inhibition of [3H]aldosterone binding [2]: 23.5

Compound: C[C@]12CCC(=O)C[C@@H]1CC[C@@H]1[C@@H]2CC[C@]23COC(O)(CO)[C@H]2CC[C@@H]13 (stereo partly specified)
- Ratio [1]: 0.78
- Percent inhibition of [3H]aldosterone binding [2]: 32

Compound: CC(=O)OC[C@]12CC[C@H]3[C@@H](CC[C@H]4CC(=O)CC[C@@]43C)[C@@H]1CC[C@@H]2[C@@H](C)O
- Ratio [1]: 1.16
- Percent inhibition of [3H]aldosterone binding [2]: 10.5

Compound: CC1(O)OC[C@]23CC[C@H]4[C@@H](CC[C@H]5CC(=O)CC[C@@]54C)[C@@H]2CC[C@H]13 (stereo partly specified)
- Ratio [1]: 1.01
- Percent inhibition of [3H]aldosterone binding [2]: 0

Compound: CC1(O)OCC23CCC4C(CC=C5CC(O)CCC54C)C2CCC13 (stereo unspecified)
- Ratio [1]: 0.5
- Percent inhibition of [3H]aldosterone binding [2]: 10.1

Compound: CC12CCC(=O)C=C1CCC1C2CCC23COC(O)(CO)C2CCC13 (stereo unspecified)
- Ratio [1]: 0.54
- Percent inhibition of [3H]aldosterone binding [2]: 29.5

Compound: CC(=O)OCC12CCC3C(CCC4=CC(=O)CCC43C)C1CCC2[C@@H](C)O (stereo partly specified)
- Ratio [1]: 1.16
- Percent inhibition of [3H]aldosterone binding [2]: 13

Compound: C[C@]12CC[C@H](O)C[C@@H]1CC[C@@H]1[C@@H]2CC[C@]23COC(O)(CO)[C@H]2CC[C@@H]13 (stereo partly specified)
- Ratio [1]: 1.06
- Percent inhibition of [3H]aldosterone binding [2]: 19.5

Compound: CC(=O)OCC12CC[C@H]3[C@@H](CC[C@H]4CC(O)CCC43C)[C@@H]1CCC2C(C)=O (stereo partly specified)
- Ratio [1]: 0.99
- Percent inhibition of [3H]aldosterone binding [2]: 0

Compound: CC(=O)OCC1(O)OCC23CCC4C(CCC5=CC(=O)CCC54C)C2CCC13 (stereo unspecified)
- Ratio [1]: 0.71
- Percent inhibition of [3H]aldosterone binding [2]: 34

Compound: CC12CCC(O)C[C@@H]1CC[C@H]1[C@@H]3CCC4C(O)(CO)OCC43CC[C@@H]12 (stereo partly specified)
- Ratio [1]: 0.96
- Percent inhibition of [3H]aldosterone binding [2]: 0

Compound: C[C@H]1OC(=O)C23CC[C@H]4[C@@H](CC[C@H]5CC(O)CCC54C)[C@@H]2CCC13 (stereo partly specified)
- Ratio [1]: 0.61

Compound: CC1(O)OCC23CC[C@H]4[C@@H](CC[C@H]5CC(=O)CCC54C)[C@@H]2CCC13 (stereo partly specified)
- Ratio [1]: 0.91
- Percent inhibition of [3H]aldosterone binding [2]: 8.3

Compound: CC(=O)OCC12CC[C@H]3[C@@H](CC[C@H]4CC(=O)CCC43C)[C@@H]1CCC2C(C)=O (stereo partly specified)
- Ratio [1]: 1.1
- Percent inhibition of [3H]aldosterone binding [2]: 0

Compound: CC(=O)OCC1(O)OCC23CC[C@H]4[C@@H](CC[C@H]5CC(O)CCC54C)[C@@H]2CCC13 (stereo partly specified)
- Ratio [1]: 1.1
- Percent inhibition of [3H]aldosterone binding [2]: 0

Compound: CC1(O)OCC23CCC4C(CCC5=CC(=O)CCC54C)C2CCC13 (stereo unspecified)
- Ratio [1]: 0.76
- Percent inhibition of [3H]aldosterone binding [2]: 34.5

Compound: C[C@@H](O)C1CC[C@H]2[C@@H]3CC[C@H]4CC(=O)CCC4(C)[C@H]3CCC12CO (stereo partly specified)
- Ratio [1]: 1.03
- Percent inhibition of [3H]aldosterone binding [2]: 13

Compound: CC1(O)OC[C@]23CC[C@H]4[C@@H](CCC5C[C@@H](O)CC[C@@]54C)[C@@H]2CC[C@H]13 (stereo partly specified)
- Ratio [1]: 0.91

Compound: CC(=O)OC[C@]12CC[C@H]3[C@@H](CC[C@H]4C[C@@H](O)CC[C@@]43C)[C@@H]1CC[C@@H]2C(C)=O
- Ratio [1]: 1.13
- Percent inhibition of [3H]aldosterone binding [2]: 14.2

Compound: CC12CCC(O)CC1=CCC1C2CCC23COC(O)(CO)C2CCC13 (stereo unspecified)
- Ratio [1]: 0.71
- Percent inhibition of [3H]aldosterone binding [2]: 3.5

Compound: CC(=O)OCC12CC[C@H]3[C@@H](CC[C@H]4CC(=O)CCC43C)[C@@H]1CCC2[C@@H](C)O (stereo partly specified)
- Ratio [1]: 0.93
- Percent inhibition of [3H]aldosterone binding [2]: 17

Compound: C[C@@H](O)[C@H]1CC[C@H]2[C@@H]3CC[C@H]4CC(=O)CC[C@]4(C)[C@H]3CC[C@]12CO
- Ratio [1]: 0.43
- Percent inhibition of [3H]aldosterone binding [2]: 6.5

Compound: C[C@@H](O)C1CCC2C3CCC4=CC(=O)CCC4(C)C3CCC21CO (stereo partly specified)
- Ratio [1]: 1.33
- Percent inhibition of [3H]aldosterone binding [2]: 34.3

Compound: CC(=O)OCC1(O)OC[C@]23CC[C@H]4[C@@H](CC[C@H]5C[C@@H](O)CC[C@@]54C)[C@@H]2CC[C@H]13 (stereo partly specified)
- Ratio [1]: 0.83

Compound: C[C@H]1OC(=O)C23CCC4C(CCC5=CC(=O)CCC54C)C2CCC13 (stereo partly specified)
- Ratio [1]: 1.32
- Percent inhibition of [3H]aldosterone binding [2]: 65

Compound: CC(=O)OCC12CCC3C(CCC4=CC(=O)CCC43C)C1CCC2C(C)=O (stereo unspecified)
- Ratio [1]: 1.19
- Percent inhibition of [3H]aldosterone binding [2]: 25.5
